# Out of some 1,300 compounds screened, about 40 (3%) were called active. How the calls were made is not given here. These entries were drawn from the full list. Measured potencies and affinities stand elsewhere.
# Assay: growth inhibition of wild-type E. coli BW25113 pool, dose response, OD615 (AID 635);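 further: growth measured after 20 h with compound at 37 °C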
# Conditions: pooled mutant strains; at 100 µM (top of the series)
# In short: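 Material: Keio BW25113 knockout pool, 1,275 strains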
row,Compound,growth inhibition
1,Clc1ccc(OCc2nc(-c3ccccn3)n[nH]2)cc1,3.08% (inactive)
2,CCOC(=O)C1CCN(C(c2cccnc2)c2c(NC(=O)c3ccco3)sc(C)c2C)CC1 (configuration not stated),-3.15% (inactive)
3,O=C(Nc1nc(SCc2ccc(F)cc2)ns1)c1ccco1,8.93% (inactive)
4,Cc1ccc(C(C(=O)NC2CCCC2)N(Cc2cccs2)C(=O)CNC(=O)c2cccs2)o1 (configuration not stated),5.18% (inactive)
5,CCOC(=O)c1cn(CC)c2cc(N3CCSCC3)c(F)cc2c1=O,3.43% (inactive)
6,CCCCn1nc(NC(=O)c2cccs2)c2cc3ccccc3nc21,-3.62% (inactive)
7,COc1nnc(-c2ccc(N3CCCCC3)c(N)c2)c2ccccc12,9.66% (inactive)
8,CCOc1ccc2nc(NC(=O)C(CC)Sc3nc(C)cc(=O)[nH]3)sc2c1 (configuration not stated),0.31% (inactive)
9,O=C(NC12CC3CC(CC(C3)C1)C2)c1ccccc1O,8.6% (inactive)
10,CC(C)c1nnc(NC(=O)c2c(O)c3cccc4c3n(c2=O)CC4)s1,-11% (inactive)
11,Cc1ccc(S(=O)(=O)NCCSc2nnnn2-c2cc(C)ccc2C)cc1,1.62% (inactive)
12,Cc1ccc(CN2C(=O)NC(=O)C3(Cc4c(nc5ccccn5c4=O)N4CCCCCC43)C2=O)cc1 (configuration not stated),-2% (inactive)
13,COc1cccc(-c2cc(C(=O)N3CCc4ccccc4C3)no2)c1,-1.57% (inactive)
14,CCn1cc(C(=O)O)c(=O)c2cc(OC)ccc21,-5.37% (inactive)
15,COc1ccccc1N1CCN(C(=O)c2cc(-c3cccc(Cl)c3)on2)CC1,-2.98% (inactive)
16,N=C(N)c1c(O)n(C2CCCCC2)c(=O)n(C2CCCCC2)c1=O,3.33% (inactive)
17,Cc1cccc(Nc2nc(-c3ccccn3)cs2)n1,-0.44% (inactive)
18,Cc1ccc(SC/C(O)=C(\C#N)c2nc3ccccc3s2)cc1,0.79% (inactive)
19,Cc1c(NC(=O)Nc2ccc(Cl)c(Cl)c2)c(=O)n(-c2ccccc2)n1C,1.5% (inactive)
20,CN(Cc1ccccc1)C(=O)CSc1nc2ccccc2c(=O)n1Cc1ccco1,4.9% (inactive)
21,CC1CCN(S(=O)(=O)c2cccc(C(=O)NCc3cccs3)c2)CC1,0.28% (inactive)
22,O=C(O)c1cc(Cl)c2ccccc2c1O,9.52% (inactive)
23,CCc1ccccc1N(C)C(=O)CCc1nc(-c2ccc(C)cc2)no1,-3.1% (inactive)
24,O=C1OC(c2ccc(O)cc2)(c2ccc(O)cc2)c2ccccc21,0.54% (inactive)

row,Compound,growth inhibition
1,COc1cccc(-c2csc(N3CCN(C(=O)C4CCCCC4)CC3)n2)c1,-1.87% (inactive)
2,c1ccc2c(c1)CCN(c1nc3cc4c(cc3s1)OCCO4)C2,0.44% (inactive)
3,O=C(c1ccc(COc2ccc3c(c2)CCC3)o1)N1CCN(c2ccccc2)CC1,-0.73% (inactive)
4,CCOC(=O)c1nnn(-c2nonc2-n2cccc2)c1CN1CCC(C)CC1,3.87% (inactive)
5,CC(C)(C)c1cc(C(F)(F)F)nc(SCCCNC(=O)c2ccco2)n1,6.78% (inactive)
6,CCc1ccc2oc(=O)cc(CN(C)Cc3ccccc3)c2c1,0.54% (inactive)
7,CCOc1ccc(OCCSc2nnnn2C2CCCCC2)cc1,2.59% (inactive)
8,Cc1cc(Nc2ccccc2)nc(-c2ccccc2O)n1,1.65% (inactive)
9,CC(C)C(C(=O)NCc1ccco1)N(C(=O)CNS(=O)(=O)c1ccc(Cl)cc1)C1CCCC1 (configuration not stated),-9.91% (inactive)
10,CCN(CC)c1nc(N)c2c(N)nc3c(c2c1C#N)CC(c1ccccc1)O3 (configuration not stated),9.58% (inactive)
11,Oc1ccccc1-c1cc(-c2ccc3c(c2)OCCO3)n[nH]1,5.21% (inactive)
12,COC(=O)c1c(NC(=O)Cc2cccs2)sc2c1CCCC2,4.36% (inactive)
13,COc1cc2cc(C(c3nnnn3C3CCCCC3)N(C)C3CCCCC3)c(=O)[nH]c2cc1OC (configuration not stated),-2.92% (inactive)
14,N#Cc1ccc(NC(=O)Nc2ccc(Cl)cc2)cc1,12.7% (inactive)
15,N#Cc1c(NC(NC(=O)c2ccco2)C(=O)c2ccccc2)sc2c1CCCC2 (configuration not stated),1.57% (inactive)
16,CC(C)c1nc(N2CCN(C(=O)c3ccco3)CC2)c2c3c(sc2n1)CCCC3,4.77% (inactive)
17,CC1(C)CC(=O)C=C(NCCN2CCN(C(=O)Nc3ccc(Cl)c(Cl)c3)CC2)C1,3.54% (inactive)
18,COCc1nnc(NC(=O)c2ccc(S(=O)(=O)N(C)C3CCCCC3)cc2)o1,0.24% (inactive)
19,CCOC(=O)c1c(-c2ccccc2)nnn1-c1nc(OCC)nc(N2CCCCC2)n1,0.78% (inactive)
20,CC(=O)Nc1cccc(NC(=O)c2oc3ccccc3c2C)c1,2.78% (inactive)
21,O=S(=O)(Nc1cc(Cl)ccc1N1CCCCC1)c1cccs1,3.05% (inactive)
22,CCn1c2ccccc2c2nnc(SCc3ccccc3)nc21,-4.04% (inactive)
23,CC(C)CCOC(=O)c1c(N)n(CC2CCCO2)c2nc3ccccc3nc12 (configuration not stated),4.63% (inactive)
